Experimental data reported in ChEMBL document CHEMBL4422614 (Eur J Med Chem, 2019).

Assays:
[1] = Antioxidant activity assessed as trolox equivalent of AAPH-induced radical scavenging activity at 10 to 20 uM preincubated for 10 mins followed by AAPH addition measured every minute for 120 mins by ORAC fluorescein assay; assay type: functional
Outline: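 ORAC values are expressed as trolox equivalents, mean ± SD of three independent experiments.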

[2] = target: 3',5'-cyclic-AMP phosphodiesterase 4D (Homo sapiens, UniProt Q08499); assay: Inhibition of human PDE4D2 (86 to 413 residues) catalytic domain using [3H]-cAMP as substrate after 15 mins by liquid scintillation counting method
Chain of 3',5'-cyclic-AMP phosphodiesterase 4D (Q08499 whole entry, the tested form may be a part): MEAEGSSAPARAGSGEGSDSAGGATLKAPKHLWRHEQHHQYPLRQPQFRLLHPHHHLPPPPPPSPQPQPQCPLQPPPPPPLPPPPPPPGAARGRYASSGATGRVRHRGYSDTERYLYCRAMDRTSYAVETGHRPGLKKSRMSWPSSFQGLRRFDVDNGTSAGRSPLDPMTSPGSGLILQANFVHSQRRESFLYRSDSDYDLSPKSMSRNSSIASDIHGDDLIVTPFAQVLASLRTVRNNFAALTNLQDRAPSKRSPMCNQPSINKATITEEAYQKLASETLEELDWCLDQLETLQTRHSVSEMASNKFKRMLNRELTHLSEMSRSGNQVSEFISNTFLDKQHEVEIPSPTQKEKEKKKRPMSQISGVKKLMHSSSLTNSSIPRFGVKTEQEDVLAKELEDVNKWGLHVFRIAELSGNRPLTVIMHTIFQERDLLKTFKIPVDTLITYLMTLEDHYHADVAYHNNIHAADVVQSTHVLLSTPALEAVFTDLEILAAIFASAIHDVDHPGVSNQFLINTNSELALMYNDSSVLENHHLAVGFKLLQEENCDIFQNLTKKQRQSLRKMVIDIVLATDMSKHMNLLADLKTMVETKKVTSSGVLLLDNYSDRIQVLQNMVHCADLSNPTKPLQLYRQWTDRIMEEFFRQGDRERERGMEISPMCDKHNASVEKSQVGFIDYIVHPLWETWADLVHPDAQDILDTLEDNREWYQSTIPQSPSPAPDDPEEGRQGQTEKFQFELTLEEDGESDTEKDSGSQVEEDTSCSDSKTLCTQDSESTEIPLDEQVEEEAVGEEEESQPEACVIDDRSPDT

in vitro = details: PAMPA
[3] = Drug metabolism in Sprague-Dawley rat liver microsomes assessed as metabolic rate up to 180 mins in presence of NADPH by UV-based LC-MS/MS analysis; assay type: ADME, Microsome; details: 3 h
SH-SY5Y = assay: Cytotoxicity against human SH-SY5Y cells assessed as effect on cell viability at 10 uM after 24 hrs by MTT assay; assay type: cell-based
Outline: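 SH-SY5Y viability was measured by MTT after exposure to compounds at 10 µM. Results are percent of vehicle control from three independent experiments.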

[4] = Metal chelating activity assessed as inhibition of Cu2+-induced amyloid beta (1 to 42 residues) aggregation at 25 uM after 24 hrs by thioflavin-T fluorescence assay (reference value: 156%); parameters: scale not given: the % may be the effect or the level left
Outline: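 Aβ1-42 was incubated with Cu(II) (CuSO4) with or without compound, and thioflavin T fluorescence was read. The Aβ-alone signal was set as 100%. Mean ± SD of three independent experiments.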

Work on COc1ccc(C(=O)Nc2ccc3cccc(O)c3n2)cc1OC1CCCC1 yielded an Activity [1] of 0.7 equiv, an IC50 [2] of 4.64 µM and a Papp at 10 h, 100 ug/ml (in vitro) of 16.4 ×10⁻⁶ cm/s.
Work on C[C@]12CC[C@H]3[C@@H](CCC4=CC(=O)CC[C@@]43C)[C@@H]1CC[C@@H]2O [TESTOSTERONE] yielded a K [3] of 0.301 min⁻¹.
For Cl.O=C(Nc1cc(Cl)c(O)c2ncccc12)c1ccc(OC(F)F)c(OCC2CC2)c1, the Activity [1] was 0.74 equiv, the Activity (SH-SY5Y) was “Toxic” and the IC50 [2] was 3.83 µM. The Activity [4] was 82%.
In the case of COc1ccc(NC(=O)c2ccc3c(Cl)cc(Cl)c(O)c3n2)cc1OC1CCCC1, the Activity [1] is reported as 1.29 equiv and the IC50 [2] is reported as 6.78 µM.
With COc1ccc(NC(=O)c2ccc3c(Cl)cc(Cl)c(O)c3n2)cc1OC the Activity [1] was 1.05 equiv and the IC50 [2] was 8.07 µM.
With COc1ccc(C(=O)Nc2cc(Cl)c(O)c3ncccc23)cc1OC1CCCC1.Cl the Activity [1] was 0.56 equiv, the Activity (SH-SY5Y) was “Toxic” and the IC50 [2] was 3.13 µM. It also gave an Activity [4] of 70.2%.
With Cl.O=C(Nc1cc(I)c(O)c2ncccc12)c1ccc(OC(F)F)c(OCC2CC2)c1 the Activity [1] was 0.69 equiv, the IC50 [2] was 0.426 µM and the Papp at 10 h, 100 ug/ml (in vitro) was 7.05 ×10⁻⁶ cm/s.
Molecule O=C(Nc1ccc2cccc(O)c2n1)c1ccc(OC(F)F)c(OCC2CC2)c1 has an Activity [1] of 0.34 equiv, an IC50 [2] of 4.06 µM and a Papp at 10 h, 100 ug/ml (in vitro) of 15.8 ×10⁻⁶ cm/s.
